Measurements from ChEMBL document CHEMBL3044956, “Nematicidal and antifungal activities of annonaceous acetogenins from Annona squamosa against various plant pathogens” (J Agric Food Chem, 2011).
Values after ≈ are worked out from the molar mass of the structure shown. Active and inactive are the calls of the source. The rule behind the calls is not given here.

What was measured:
Meloidogyne incognita [1] = experiment: Nematicidal activity against second juvenile stage (J2) of Meloidogyne incognita (root-knot nematode) assessed as mortality incubated in the dark at 28 degC after 3 days by light microscopy (benficial crop Tomato); assay type: functional; conditions: 72 h
How it was run: (§1)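 M. incognita eggs taken from infected tomato roots with hypochlorite and J2s hatched in Baermann funnels at 28 °C. J2s from the first 3 days kept in 0.01% Tween 20 water and used within 24 h. About 100 J2s per well; stock added 1:100 in DMSO or MeOH (≤1%). Plates kept shaking in the dark at 28 °C, scored by microscope at 1, 2 and 3 days. Mortality Abbott-corrected. Two runs, three replicates each.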

Meloidogyne incognita [2] = experiment: Nematicidal activity against second juvenile stage (J2) of Meloidogyne incognita (root-knot nematode) assessed as mortality incubated in the dark at 28 degC after 2 days by light microscopy (benficial crop Tomato); assay type: functional; conditions: 48 h; how it was run: as §1
Rhizoctonia solani [3] = experiment: In vivo antifungal activity against Rhizoctonia solani infected rice seedlings assessed as control of rice sheath blight disease development at 125 ug/ml treated 1 day before spore inoculation measured 3-7 days after inoculation; assay type: functional
How it was run: (§2)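 Potted seedlings sprayed to runoff with material dissolved in MeOH and diluted in 0.025% Tween 20 (5% MeOH); controls got the Tween/MeOH solution alone. Inoculated with spores or mycelial suspension 1 day later. Infected leaf or sheath area rated 3–7 days after inoculation; % control = 100(A−B)/A. Randomized complete block design, three replicates, run in duplicate; Tukey HSD.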

Botrytis cinerea [4] = experiment: In vivo antifungal activity against Botryotinia fuckeliana infected in tomato seedlings assessed as control of tomato gray mold disease development at 250 ug/ml treated 1 day before spore inoculation measured 3-7 days after inoculation; assay type: functional; how it was run: as §2
Botrytis cinerea [5] = experiment: In vivo antifungal activity against Botryotinia fuckeliana infected in tomato seedlings assessed as control of tomato gray mold disease development at 500 ug/ml treated 1 day before spore inoculation measured 3-7 days after inoculation; assay type: functional; how it was run: as §2
Rhizoctonia solani [6] = experiment: In vivo antifungal activity against Rhizoctonia solani infected rice seedlings assessed as control of rice sheath blight disease development at 250 ug/ml treated 1 day before spore inoculation measured 3-7 days after inoculation; assay type: functional; how it was run: as §2
Rhizoctonia solani [7] = experiment: In vivo antifungal activity against Rhizoctonia solani infected rice seedlings assessed as control of rice sheath blight disease development at 500 ug/ml treated 1 day before spore inoculation measured 3-7 days after inoculation; assay type: functional; how it was run: as §2
Pyricularia oryzae [8] = experiment: In vivo antifungal activity against Magnaporthe oryzae infected rice seedlings assessed as control of rice blast disease development at 125 ug/ml treated 1 day before spore inoculation measured 3-7 days after inoculation; assay type: functional; how it was run: as §2
Pyricularia oryzae [9] = experiment: In vivo antifungal activity against Magnaporthe oryzae infected rice seedlings assessed as control of rice blast disease development at 250 ug/ml treated 1 day before spore inoculation measured 3-7 days after inoculation; assay type: functional; how it was run: as §2
Pyricularia oryzae [10] = experiment: In vivo antifungal activity against Magnaporthe oryzae infected rice seedlings assessed as control of rice blast disease development at 500 ug/ml treated 1 day before spore inoculation measured 3-7 days after inoculation; assay type: functional; how it was run: as §2
Puccinia recondita [11] = experiment: In vivo antifungal activity against Puccinia recondita infected wheat seedlings assessed as reduction in wheat leaf rust disease symptoms development at 125 ug/ml treated 1 day before spore inoculation measured 7 days after inoculation; assay type: functional; set-up: scale not given: the % may be the effect or the level left; how it was run: as §2
Puccinia recondita [12] = experiment: In vivo antifungal activity against Puccinia recondita infected wheat seedlings assessed as reduction in wheat leaf rust disease symptoms development at 250 ug/ml treated 1 day before spore inoculation measured 7 days after inoculation; assay type: functional; set-up: scale not given: the % may be the effect or the level left; how it was run: as §2
Puccinia recondita [13] = experiment: In vivo antifungal activity against Puccinia recondita infected wheat seedlings assessed as reduction in wheat leaf rust disease symptoms development at 500 ug/ml treated 1 day before spore inoculation measured 7 days after inoculation; assay type: functional; set-up: scale not given: the % may be the effect or the level left; how it was run: as §2
Phytophthora infestans [14] = experiment: In vivo antifungal activity against Phytophthora infestans zoospores infected tomato seedlings assessed as control of tomato late blight disease development treated 1 day before spore inoculation measured 3 days after inoculation; assay type: functional, organism-based; how it was run: as §2
Phytophthora infestans [15] = experiment: Antifungal activity against Phytophthora infestans assessed as inhibition of radial mycelial growth at 11.11 to 900 ug/ml incubated at 20 degC for 5 to 7 days by poison plate assay; assay type: functional
How it was run: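 Poison-plate assay: material in MeOH added 1:100 to V8-agar at 50 °C, 2 mL per well of six-well plates, centre-inoculated with a 5 mm plug from the colony margin. Incubated at 20 °C until control growth reached the edge. Controls were 1% MeOH. Read as % inhibition of radial growth. Two runs, four replicates each. IC50 by probit.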

Phytophthora infestans [16] = experiment: Antifungal activity against Phytophthora infestans assessed as inhibition of zoospore germination incubated in the dark at 20 degC for 24 hr by light microscopy; assay type: functional, organism-based
How it was run: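 Zoospores released by chilling sporangia 1 h at 4 °C, then filtered to remove sporangia. Test solution in MeOH mixed 1:100 with the suspension (1% MeOH control), loaded onto hole-slide glasses and kept humid at 20 °C for 24 h in the dark. Germinated cells counted per hole by light microscope. Experiment repeated, mean ± SD.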

Phytophthora infestans [17] = experiment: Antifungal activity against Phytophthora infestans assessed as inhibition of sporangium germination incubated at 20 degC for 24 hr by light microscopy; assay type: functional, organism-based
How it was run: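 Sporangium germination: compounds serially diluted in MeOH (12500 to 391 μg/mL as stock series), sporangia incubated 24 h at 20 °C. About 100 sporangia per replicate scored for germination by light microscope. Experiment repeated, mean ± SD. IC50 by probit.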

[18] = system: Bursaphelenchus xylophilus; experiment: Nematicidal activity against second juvenile stage (J2) of Bursaphelenchus xylophilus assessed as mortality at >0.33 ug/ml after 2 days by microtiter plate assay method (Beneficial crop Pine); assay type: functional
How it was run: (§3)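 Pine wood nematodes reared on B. cinerea mycelia on PDA for 7 days at 28 °C. J2s collected in 0.01% Triton X-100 water and tested in microtiter plates. Compounds in DMSO or MeOH, solvent ≤1%; solvent-only controls. Concentrations 0.004–1 μg/mL. Mortality Abbott-corrected; LC50 by probit. Two runs, three replicates each.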

[19] = system: Bursaphelenchus xylophilus; experiment: Nematicidal activity against second juvenile stage (J2) of Bursaphelenchus xylophilus assessed as mortality after 2 days by microtiter plate assay method (Beneficial crop Pine); assay type: functional; conditions: 48 h; how it was run: as §3
Meloidogyne incognita [20] = experiment: Nematicidal activity against second juvenile stage (J2) of Meloidogyne incognita (root-knot nematode) assessed as mortality at 11 ug/ml incubated in the dark at 28 degC within 2 hr by light microscopy (benficial crop Tomato); assay type: functional
Meloidogyne incognita [21] = experiment: Nematicidal activity against second juvenile stage (J2) of Meloidogyne incognita (root-knot nematode) assessed as mortality incubated in the dark at 28 degC after 1 day by light microscopy (benficial crop Tomato); assay type: functional; conditions: 24 h; how it was run: as §1
Colletotrichum coccodes [22] = experiment: In vivo antifungal activity against Colletotrichum coccodes infected red pepper seedlings assessed as control of red pepper anthracnose development at 250 ug/ml treated 1 day before spore inoculation measured 3-7 days after inoculation; assay type: functional; how it was run: as §2
Colletotrichum coccodes [23] = experiment: In vivo antifungal activity against Colletotrichum coccodes infected red pepper seedlings assessed as control of red pepper anthracnose development at 500 ug/ml treated 1 day before spore inoculation measured 3-7 days after inoculation; assay type: functional; how it was run: as §2
Blumeria hordei [24] = experiment: In vivo antifungal activity against Blumeria graminis f. sp. hordei infected barley seedlings assessed as control of barley powdery mildew disease development at 125 ug/ml treated 1 day before spore inoculation measured 3-7 days after inoculation; assay type: functional; how it was run: as §2
Blumeria hordei [25] = experiment: In vivo antifungal activity against Blumeria graminis f. sp. hordei infected barley seedlings assessed as control of barley powdery mildew disease development at 250 ug/ml treated 1 day before spore inoculation measured 3-7 days after inoculation; assay type: functional; how it was run: as §2
Blumeria hordei [26] = experiment: In vivo antifungal activity against Blumeria graminis f. sp. hordei infected barley seedlings assessed as control of barley powdery mildew disease development at 500 ug/ml treated 1 day before spore inoculation measured 3-7 days after inoculation; assay type: functional; how it was run: as §2
Botrytis cinerea [27] = experiment: In vivo antifungal activity against Botryotinia fuckeliana infected in tomato seedlings assessed as control of tomato gray mold disease development at 125 ug/ml treated 1 day before spore inoculation measured 3-7 days after inoculation; assay type: functional; how it was run: as §2
Puccinia recondita [28] = experiment: In vivo antifungal activity against Puccinia recondita infected wheat seedlings assessed as reduction in wheat leaf rust disease symptoms development at 50 to 300 ug/ml treated 1 day before spore inoculation measured 7 days after inoculation; assay type: functional, organism-based; how it was run: as §2
Phytophthora infestans [29] = experiment: In vivo antifungal activity against Phytophthora infestans zoospores infected tomato seedlings assessed as control of tomato late blight disease development at 3.9 ug/ml treated 1 day before spore inoculation measured 3 days after inoculation; assay type: functional; how it was run: as §2
Colletotrichum coccodes [30] = experiment: In vivo antifungal activity against Colletotrichum coccodes infected red pepper seedlings assessed as control of red pepper anthracnose development at 125 ug/ml treated 1 day before spore inoculation measured 3-7 days after inoculation; assay type: functional; how it was run: as §2
Caenorhabditis elegans = experiment: Nematicidal activity against Caenorhabditis elegans assessed as mortality; assay type: functional

Structure (SMILES)	LC50 (Meloidogyne incognita [1])	LC50 (Meloidogyne incognita [2])	Activity (Rhizoctonia solani [3])	Activity (Botrytis cinerea [4])	Activity (Botrytis cinerea [5])	Activity (Rhizoctonia solani [6])	Activity (Rhizoctonia solani [7])	Activity (Pyricularia oryzae [8])	Activity (Pyricularia oryzae [9])	Activity (Pyricularia oryzae [10])	Activity (Phytophthora infestans [14])	growth inhibition (GI) (Phytophthora infestans [15])	IC50 (Phytophthora infestans [16])	inhibition (Phytophthora infestans [16])	IC50 (Phytophthora infestans [17])	inhibition (Phytophthora infestans [17])	mortality [18]	LC50 [19]	LC50 (Meloidogyne incognita [21])	Activity (Colletotrichum coccodes [22])	other results
CCCCCCCCCC[C@H](O)[C@H]1CC[C@H]([C@H]2CC[C@H]([C@H](O)CCCCCCCCCC[C@@H](O)CC3=C[C@H](C)OC3=O)O2)O1 (relative stereo) [REL-SQUAMOCIN-G]	0.287 µg/mL (≈ 0.461 µM)	0.339 µg/mL (≈ 0.544 µM)	11.8%	20%	0%	0%	0%	12.5%	18.8%	18.8%	Dose-dependent effect	31%	1.92 µg/mL (≈ 3.08 µM)	Dose-dependent effect	1.43 µg/mL (≈ 2.3 µM)	Dose-dependent effect	100%	0.008 µg/mL	0.864 µg/mL (≈ 1.39 µM)	0%	Activity (Puccinia recondita [11]): 0%; Activity (Puccinia recondita [12]): 0%; Activity (Puccinia recondita [13]): 0%; mortality at 11 µg/mL (Meloidogyne incognita [20]): 100%; Activity (Colletotrichum coccodes [23]): 0%; Activity (Blumeria hordei [24]): 0%; Activity (Blumeria hordei [25]): 25%; Activity (Blumeria hordei [26]): 0%; Activity (Botrytis cinerea [27]): 20%
CCCCCC[C@H](O)CCC[C@H](O)[C@H]1CC[C@H]([C@H](O)CC[C@H](O)[C@@H]2CC[C@@H](CCCCCCCCCC3=C[C@H](C)OC3=O)O2)O1 (relative stereo) [SQUAMOSTATIN A]			0%	10%	10%	11.8%	11.8%	50%	31.3%	37.5%	Dose-dependent effect	31%	1.89 µg/mL (≈ 2.96 µM)	Dose-dependent effect	2.09 µg/mL (≈ 3.27 µM)	Dose-dependent effect	100%	0.048 µg/mL		40%	Activity (Puccinia recondita [28]): Active; Activity (Phytophthora infestans [29]): >70%; Activity (Colletotrichum coccodes [30]): 20%; Activity (Colletotrichum coccodes [23]): 0%; Activity (Blumeria hordei [24]): 0%; Activity (Blumeria hordei [25]): 0%; Activity (Blumeria hordei [26]): 0%; Activity (Botrytis cinerea [27]): 10%
CCCCCCCCCC[C@@H](O)[C@H]1CC[C@H]([C@H]2CC[C@H]([C@H](O)CCCCCCCCCC[C@@H](O)CC3=C[C@H](C)OC3=O)O2)O1 [REL-SQUAMOCIN-H]	24.3 µg/mL (≈ 39 µM)	71.2 µg/mL (≈ 114 µM)															100%	0.012 µg/mL	> 100 µg/mL		LD100 (Caenorhabditis elegans): 0.1 ppm
